# Activity calls are given as the source filed them. The calls are words filed in the database; no cut-off is given here.
# Columns and labels:
# [1] = test system: Prescottella equi; assay: Antibacterial activity against Rhodococcus equi W5234 harboring GyrA Ser83Arg mutation selected on 16 ug/ml of compound treated culture by broth microdilution method; type: functional; conditions: Rhodococcus (subgen. Prescottella) equi
# Outline: (§1)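 Mutants were selected by plating at least 1 × 10^10 cells, grown 48 h at 35°C in brain heart infusion broth, on ciprofloxacin-containing Columbia blood agar base for 4 days at 35°C. Each was confirmed by two passages at the selecting concentration and one drug-free passage. MIC was then read by broth microdilution in cation-supplemented Mueller-Hinton broth per CLSI M24-A. Each experiment was done twice.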
# [2] = test system: Prescottella equi; assay: Antibacterial activity against Rhodococcus equi W5234 harboring GyrA Ser83Ile mutation selected on 12 ug/ml of compound treated culture by broth microdilution method; type: functional; conditions: Rhodococcus (subgen. Prescottella) equi; outline: as §1
# [3] = test system: Prescottella equi; assay: Antibacterial activity against Rhodococcus equi ATCC 6939T harboring GyrA Ser83Arg mutation selected on 16 ug/ml of compound treated culture by broth microdilution method; type: functional; conditions: Rhodococcus (subgen. Prescottella) equi; outline: as §1
# [4] = test system: Prescottella equi; assay: Antibacterial activity against Rhodococcus equi W5234 harboring GyrA Gly81Cys mutation selected on 4 ug/ml of compound treated culture by broth microdilution method; type: functional, organism-based; outline: as §1
# [5] = test system: Prescottella equi; assay: Antibacterial activity against Rhodococcus equi ATCC 6939T harboring GyrA Asp87His mutation selected on 6 ug/ml of compound treated culture by broth microdilution method; type: functional; conditions: Rhodococcus (subgen. Prescottella) equi; outline: as §1
# [6] = test system: Prescottella equi; assay: Antibacterial activity against Rhodococcus equi ATCC 6939T harboring GyrA Ser83Arg mutation selected on 8 ug/ml of compound treated culture by broth microdilution method; type: functional; conditions: Rhodococcus (subgen. Prescottella) equi; outline: as §1
# [7] = test system: Prescottella equi; assay: Antibacterial activity against Rhodococcus equi ATCC 6939T isolated from lung abscess of horse; type: functional; conditions: Rhodococcus (subgen. Prescottella) equi
# Outline: (§2)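 Cells grown 48 h at 35°C with shaking in brain heart infusion broth, then resuspended. MIC by broth microdilution in cation-supplemented Mueller-Hinton broth per CLSI M24-A. For MIC99 and MPC, ≥1 × 10^10 cells were plated on Columbia blood agar base containing a range of ciprofloxacin concentrations and incubated 4 days at 35°C. Resistant-colony fraction relative to CFU on drug-free plates was plotted against concentration. Run twice.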
# [8] = test system: Prescottella equi; assay: Antibacterial activity against Rhodococcus equi W5234 isolated from HIV-positive patient; type: functional; conditions: Rhodococcus (subgen. Prescottella) equi; outline: as §2
# [9] = test system: Prescottella equi; assay: Antibacterial activity against Rhodococcus equi ATCC 6939T harboring GyrA Asp87Gly mutation selected on 8 ug/ml of compound treated culture by broth microdilution method; type: functional; conditions: Rhodococcus (subgen. Prescottella) equi; outline: as §1
# [10] = test system: Prescottella equi; assay: Antibacterial activity against Rhodococcus equi ATCC 6939T harboring GyrA Ser83Ile mutation selected on 8 ug/ml of compound treated culture by broth microdilution method; type: functional; conditions: Rhodococcus (subgen. Prescottella) equi; outline: as §1
# [11] = test system: Prescottella equi; assay: Antibacterial activity against Rhodococcus equi ATCC 6939T harboring GyrA Ser83Ile mutation selected on 12 ug/ml of compound treated culture by broth microdilution method; type: functional; conditions: Rhodococcus (subgen. Prescottella) equi; outline: as §1
# [12] = test system: Prescottella equi; assay: Antibacterial activity against Rhodococcus equi ATCC 6939T harboring GyrA Asp87Gly mutation selected on 4 ug/ml of compound treated culture by broth microdilution method; type: functional; conditions: Rhodococcus (subgen. Prescottella) equi; outline: as §1
# [13] = test system: Prescottella equi; assay: Antibacterial activity against Rhodococcus equi W5234 harboring GyrA Asp87Gly mutation selected on 4 ug/ml of compound treated culture by broth microdilution method; type: functional, organism-based; outline: as §1
# [14] = test system: Prescottella equi; assay: Antibacterial activity against Rhodococcus equi ATCC 6939T harboring GyrA Ser83Ile mutation selected on 4 ug/ml of compound treated culture by broth microdilution method; type: functional, organism-based; outline: as §1
# [15] = test system: Prescottella equi; assay: Antibacterial activity against Rhodococcus equi ATCC 6939T harboring GyrA Ser83Arg mutation selected on 6 ug/ml of compound treated culture by broth microdilution method; type: functional, organism-based; outline: as §1
# [16] = test system: Prescottella equi; assay: Antibacterial activity against Rhodococcus equi ATCC 6939T harboring GyrB Asn464Asp mutation selected on 1 ug/ml of compound treated culture by broth microdilution method; type: functional, organism-based; outline: as §1
# [17] = test system: Prescottella equi; assay: Antibacterial activity against Rhodococcus equi W5234 harboring GyrA Ser83Arg mutation selected on 6 ug/ml of compound treated culture by broth microdilution method; type: functional; conditions: Rhodococcus (subgen. Prescottella) equi; outline: as §1
# [18] = test system: Prescottella equi; assay: Antibacterial activity against Rhodococcus equi W5234 harboring GyrA Ser83Ile mutation selected on 16 ug/ml of compound treated culture by broth microdilution method; type: functional, organism-based; outline: as §1
# [19] = test system: Prescottella equi; assay: Antibacterial activity against Rhodococcus equi W5234 harboring GyrA Asp87Asn mutation selected on 8 ug/ml of compound treated culture by broth microdilution method; type: functional, organism-based; outline: as §1
# [20] = test system: Prescottella equi; assay: Antibacterial activity against Rhodococcus equi W5234 harboring GyrA Asp87His mutation selected on 6 ug/ml of compound treated culture by broth microdilution method; type: functional; conditions: Rhodococcus (subgen. Prescottella) equi; outline: as §1
# [21] = test system: Prescottella equi; assay: Antibacterial activity against Rhodococcus equi W5234 harboring GyrA Ser83Ile mutation selected on 4 ug/ml of compound treated culture by broth microdilution method; type: functional; conditions: Rhodococcus (subgen. Prescottella) equi; outline: as §1
# [22] = test system: Prescottella equi; assay: Antibacterial activity against Rhodococcus equi ATCC 6939T harboring GyrA Ser83Ile mutation selected on 16 ug/ml of compound treated culture by broth microdilution method; type: functional; conditions: Rhodococcus (subgen. Prescottella) equi; outline: as §1
# [23] = test system: Prescottella equi; assay: Antibacterial activity against Rhodococcus equi ATCC 6939T selected on 2 ug/ml of compound treated culture by broth microdilution method; type: functional; conditions: Rhodococcus (subgen. Prescottella) equi; outline: as §1
# [24] = test system: Prescottella equi; assay: Antibacterial activity against Rhodococcus equi W5234 harboring GyrA Ser83Arg mutation selected on 2 ug/ml of compound treated culture by broth microdilution method; type: functional; conditions: Rhodococcus (subgen. Prescottella) equi; outline: as §1
# [25] = test system: Prescottella equi; assay: Antibacterial activity against Rhodococcus equi ATCC 6939T harboring GyrA Ser83Arg mutation selected on 2 ug/ml of compound treated culture by broth microdilution method; type: functional, organism-based; outline: as §1
structure (smiles),measurement,setting,value
O=C(O)c1cn(C2CC2)c2cc(N3CCNCC3)c(F)cc2c1=O [CIPROFLOXACIN],MIC,[1],64 µg/mL
same,MIC,[2],64 µg/mL
same,MIC,[3],32 µg/mL
same,MIC,[4],inactive
same,MIC,[5],16 µg/mL
same,MIC,[6],64 µg/mL
same,MIC99,[7],0.42 µg/mL
same,MIC,[8],0.5 µg/mL
same,MIC,[9],16 µg/mL
same,MIC,[10],32 µg/mL
same,MIC,[11],128 µg/mL
same,MIC,[12],8 µg/mL
same,MIC,[13],inactive
same,MIC,[14],inactive
same,MIC,[15],inactive
same,MIC,[16],inactive
same,MIC,[17],32 µg/mL
same,MIC,[18],inactive
same,MIC,[19],inactive
same,MIC,[20],16 µg/mL
same,MIC,[21],32 µg/mL
same,MIC,[22],64 µg/mL
same,MIC,[23],2 µg/mL
same,MIC,[24],8 µg/mL
same,MIC,[25],inactive
